Tests used:
[1] = Ratio of kinetic parameter Kcat to that of binding affinity towards adenosine deaminase KM.
Summary of the method: (§1)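 Calf intestinal mucosa adenosine deaminase (0.15 units) in pH 7.4 phosphate buffer (2 mL) at 25 °C, with substrate at 15-100 µM. Hydrolysis was followed by UV absorbance at 265 nm, and substrate concentration was derived from the absorbance change. Initial rates came from graphical fitting of concentration versus time.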

[2] = molecular target: T1, Adenosine deaminase (Bos taurus) (UniProt P56658); test: Kinetic parameter Kcat of compound used as substrate for Adenosine deaminase was evaluated; summary of the method: as §1
T1 sequence (whole entry): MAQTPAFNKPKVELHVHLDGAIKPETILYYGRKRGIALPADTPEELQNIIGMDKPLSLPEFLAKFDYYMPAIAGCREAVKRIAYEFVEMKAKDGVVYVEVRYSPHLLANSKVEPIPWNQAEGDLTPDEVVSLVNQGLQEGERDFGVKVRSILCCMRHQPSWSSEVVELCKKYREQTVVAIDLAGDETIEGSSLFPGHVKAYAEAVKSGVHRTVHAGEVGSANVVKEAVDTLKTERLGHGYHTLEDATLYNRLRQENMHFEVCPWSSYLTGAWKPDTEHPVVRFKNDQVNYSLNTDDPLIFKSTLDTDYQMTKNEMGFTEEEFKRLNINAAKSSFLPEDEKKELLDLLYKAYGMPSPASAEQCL

Row | SMILES | k cat/Km [1] [M⁻¹ s⁻¹] | k cat [2] [s⁻¹]
1 | Nc1ncnc2c1ncn2[C@@H]1O[C@H](CO)[C@@H](O)[C@H]1O | 3.1e+06 | 76.4
2 | Nc1ncnc2c1ncn2[C@@H]1S[C@H](CO)C=C1F | 50000 | 0.94
